# GC-A act – GC-A (human) enzyme activation; HEK293 GC-A cells, cGMP TR-FRET, EC30 ANP; 0% at EC30 ANP, 100% saturating ANP; activation, % at 10 µM; 370,000 tested, 0.14% active; AID 1671463; in the data active = activation above about 40%
# Lipid droplet – hepatic lipid droplet formation modulation. AML12 mouse hepatocytes, oleate lipid droplets, BODIPY imaging. inhibition, % at 6.5 µM. 240,000 tested, 0.4% active;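 active = lipid droplet intensity inhibited by at least 50%, with more than 500 cells counted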
#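 Test system: AML12 hepatocytes (mouse); reagent: oleate loading, 100 µM; dosing: one dose, 6.5 µM compound; incubation: overnight exposure; signal: fluorescence imaging, 20x objective, two fields per well; read-out basis: % inhibition of corrected integrated BODIPY droplet signal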
# NR3A LBD binder – modulates the human NR3A ligand-binding domain | 340,000 tested, 2.5% active | Tm shift relative to glycine control, % at 25 µM | NR3A LBD differential scanning fluorimetry, Tm shift; 0% = protein alone, 100% = glycine-bound protein | AID 1259313;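 active = melting temperature shift of at least 10% of the positive control shift, at one fixed dose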
# aDG glyco up – alpha-DG glycosylation activation | activation, % at 10 µM | Pro5-aDG cells, alpha-DG glycosylation AlphaScreen (IIH6); 0% Pro5, 100% B10-LARGE cell signal | 360,000 tested, 0.22% active | AID 624168;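 active = activation of at least 8% versus controls, or a plate z-score of at least 8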;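 note: Pro5 are CHO cells carrying HIG-tagged alpha-DG that lacks glycosylation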
# NPR2 activator – GC-B (human) receptor activation; P20594; HEK293-GC-B cells, CNP EC30, cGMP TR-FRET; 0% at EC30 CNP, 100% saturating CNP; activation, % at 10 µM; 370,000 tested, 0.11% active;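 active = activation at 10 µM reaching about 35% in either raw or pattern-adjusted values, limit read from the data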
# Target sequence (P20594 whole entry, looked up): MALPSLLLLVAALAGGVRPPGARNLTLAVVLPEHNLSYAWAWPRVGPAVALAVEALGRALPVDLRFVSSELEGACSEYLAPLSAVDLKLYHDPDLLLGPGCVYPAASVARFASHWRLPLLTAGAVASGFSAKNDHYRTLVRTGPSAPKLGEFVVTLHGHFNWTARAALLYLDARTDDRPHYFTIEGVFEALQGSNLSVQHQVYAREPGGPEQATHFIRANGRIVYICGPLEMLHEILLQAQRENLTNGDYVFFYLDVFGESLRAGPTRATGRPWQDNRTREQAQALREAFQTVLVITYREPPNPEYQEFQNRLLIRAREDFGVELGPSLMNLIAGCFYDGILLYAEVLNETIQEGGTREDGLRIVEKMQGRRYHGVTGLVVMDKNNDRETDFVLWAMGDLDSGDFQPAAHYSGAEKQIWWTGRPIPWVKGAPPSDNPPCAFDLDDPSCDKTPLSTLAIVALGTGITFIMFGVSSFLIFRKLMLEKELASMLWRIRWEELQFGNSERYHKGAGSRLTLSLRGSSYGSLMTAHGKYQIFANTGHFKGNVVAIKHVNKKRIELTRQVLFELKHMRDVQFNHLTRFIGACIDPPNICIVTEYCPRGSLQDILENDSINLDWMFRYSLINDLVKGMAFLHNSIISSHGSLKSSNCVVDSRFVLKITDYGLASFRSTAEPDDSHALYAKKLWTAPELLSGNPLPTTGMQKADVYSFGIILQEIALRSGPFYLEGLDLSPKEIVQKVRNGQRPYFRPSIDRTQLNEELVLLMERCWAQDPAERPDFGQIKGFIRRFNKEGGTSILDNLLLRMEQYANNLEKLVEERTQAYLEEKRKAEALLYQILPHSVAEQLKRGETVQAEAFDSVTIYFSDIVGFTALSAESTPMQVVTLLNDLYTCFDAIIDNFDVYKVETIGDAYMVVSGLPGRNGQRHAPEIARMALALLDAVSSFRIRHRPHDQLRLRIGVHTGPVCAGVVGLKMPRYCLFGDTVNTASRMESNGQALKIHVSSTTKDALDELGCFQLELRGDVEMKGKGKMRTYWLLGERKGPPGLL
# GASC-1 inh – human JMJD2C demethylase inhibition. inhibition, % at 2.35 µM. GST-JMJD2C(1-420) H3K9me3 demethylation, DELFIA europium. 330,000 tested, 0.069% active. Q9H3R0;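 active = more than half of a compound's replicate wells show inhibition beyond 50%, single wells judged on their own value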;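 note: signal counts dimethyl H3K9 product captured on neutravidin plate; 0% = median of DMSO wells and 100% = 0.3 times that DMSO median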
# An asterisk follows results filed as active; . = not tested or not shown. The list is not random: actives were taken first. Their share in the collection is about 3%.
SMILES,GC-A act,Lipid droplet,NR3A LBD binder,aDG glyco up,NPR2 activator,GASC-1 inh
CN(C)c1ccc(C(=O)NC2CCCCN(Cc3ccc(Cl)cc3)C2=O)cc1 (stereo not drawn),0,.,.,.,3,.
C/C(=N\Nc1nc(N)cc(Cl)n1)c1ccc(Cl)c(Cl)c1,.,9,18*,1,.,1
O=C(OC(C(=O)Nc1ccc(Cl)cc1C(F)(F)F)c1ccccc1)C1=COCCO1 (stereo not drawn),-7,1,-2,0,-8,18
O=C(/C=C/c1ccc(Cl)cc1)Nn1c(-c2cccs2)nc2ccccc2c1=O,-3,1,13*,0,3,2
CS(=O)(=O)c1cccc(C(=O)Nc2ccc(-c3nc4ccccc4[nH]3)cc2)c1,0,10,32*,0,3,-17
O=C(N/N=C/c1ccc(O)cc1O)C1CC1,-3,.,0,0,3,15
CCN1C(=O)C(CC(=O)Nc2ccc(Br)cc2)N(CCCc2ccccc2)C1=S (stereo not drawn),-4,.,16*,1,-2,10
O=C(NC1CC2CCC1C2)C1COc2ccccc2O1 (stereo not drawn),4,26,2,0,4,68*
CCCCOc1ccc(C(=O)Nn2cnnc2)cc1,8,0,14*,0,3,-4
O=C(Cc1ccccc1)Nn1c(O)c(/C=C2\C=Nc3ccccc32)sc1=S,-1,26,26*,0,3,-5
COc1cccc(-c2cc(C(F)(F)F)n3ncc(C(=O)NCC4CCCO4)c3n2)c1 (stereo not drawn),35,.,1,0,46*,19
CC(C)Cn1cnc2c(c1=O)c1nc3ccccc3nc1n2Cc1ccc2c(c1)OCO2,.,-1,.,.,.,.
C#CCNC(=O)C[C@@H]1C(=O)N(CC=C)/C2=C/CCCCC[C@]21C(=O)OCC,2,.,.,.,-2,.
CCOC(=O)CCc1cccc2c1CCC2=O,8,.,1,0,-2,0
Cc1cccc(C2=NN(c3ccccc3)[C@H](CO)[C@H]2c2ccc(Cl)cc2)c1,5,.,23*,5,-4,.
O=C(COC(=O)c1cn(-c2ccccc2)nc1-c1ccc(F)cc1)Nc1ncc(Cl)cc1Cl,-3,0,0,0,3,-2
CCC(c1nnnn1CCc1ccccc1)N1CCN(C(=O)c2ccco2)CC1 (stereo not drawn),-1,.,0,0,-5,9
O=C(c1ccncc1F)N1CCC(n2nnc3ncccc32)CC1,4,.,.,.,1,.
O=C(NC(=S)Nc1ccc(NC(=O)c2ccco2)cc1)c1ccccc1,-5,1,2,0,-5,-1
N#Cc1c(Cl)nsc1NC(=O)c1ccccc1,11,-9,11*,0,6,17
COC(=O)[C@]12C[C@H](CC(=O)N3CCN(C(=O)C4CC4)CC3)C(=O)N(Cc3ccccc3)C1=C[C@H](C(C)(C)C)O[C@@H]2C,-8,.,.,.,-6,.
Cn1cc([N+](=O)[O-])c(C(=O)N/N=C\c2c[nH]c3ccccc23)n1,-1,2,-3,0,3,-9
NS(=O)(=O)c1ccc(NC(=S)N2CCN(Cc3ccc(Cl)c(Cl)c3)CC2)cc1,-6,-8,25*,0,-3,0
O=C(O)c1ccccc1NS(=O)(=O)c1ccc(NN=Cc2ccc(F)cc2)c([N+](=O)[O-])c1,.,.,12*,0,.,5
O=c1nc(Nc2ccc(Br)cc2)sc2ccc([N+](=O)[O-])cc12,3,-10,13*,0,-3,-11
SMILES,GC-A act,Lipid droplet,NR3A LBD binder,aDG glyco up,NPR2 activator,GASC-1 inh
CCn1c(=O)c(=O)[nH]c2c(=O)oc3ccc(S(=O)(=O)Nc4ccccc4)cc3c21,-11,13,16*,0,-13,5
O=C(CCc1ccc(S(=O)(=O)NCc2ccccc2)cc1)NCc1ccc2c(c1)OCO2,1,0,2,0,-3,52*
COc1ccc(/C=N/Nc2nc(-c3cccnc3)nc3ccccc23)cc1OC,14,27,-18,0,5,9
COc1ccc(-c2[nH]ncc2-c2ccc(Cl)cc2)c(O)c1,19,5,1,0,-8,-3
O=[N+]([O-])c1ccc(S(=O)(=O)Nc2ccc(-c3csc(-c4ccccc4)n3)cc2)cc1,8,.,.,.,-6,2
N#Cc1c(N)n(-c2ccc(N)cc2)c2nc3ccccc3nc12,-4,9,0,0,-7,-15
CC(=CC(=O)c1ccccc1)c1ccccc1,-3,.,1,0,1,.
CC(C)c1ccc(NC(=S)Nc2ccc3cn[nH]c3c2)cc1,4,-16,4,0,-11,38
CCC(=O)N1Cc2cc(C(=O)N(C)C)nc(-c3cccc(-c4cncnc4)c3)c2[C@@H]1CCO,4,.,.,0,2,.
CCc1c(C#N)c(SCCC(=O)Nc2ccc(F)cc2)nc2c1C(=O)CC(C)(C)C2,0,30,2,0,-5,6
Nc1ccccc1C#Cc1ccccc1,0,.,-10,0,1,-22
COc1cc(NC(=O)c2cccc(C)c2)ccc1NC(=O)c1cc2ccccc2o1,-14,1,33*,0,-2,14
COC(=O)Cn1nc(-c2ccccc2)c2cccc(C(F)(F)F)c21,-4,.,.,.,-3,.
Cc1ccc(O)c(-c2cc(-c3cccc(Br)c3)n[nH]2)c1,-12,16,28*,0,-16,-1
N#CC1=C(N)Oc2cc(N)ccc2C1c1cccc(Br)c1 (stereo not drawn),46*,-97,3,0,6,-25
O=[N+]([O-])c1ccc(N/N=C/c2c[nH]c3ccccc23)cc1,-13,.,30*,2,-20,-15
COc1ccc(-n2c(COc3ccc(Cl)cc3)nnc2SCC(=O)c2ccc(-c3ccccc3)cc2)cc1,1,.,.,.,2,.
C[C@H]1CN(C(=O)OC(C)(C)C)CCN1c1ccc(N2CC[C@H](O)C2)c(C#N)c1,1,.,.,.,3,.
Cc1csc(CNc2ncnc3ccc(-c4ccoc4)cc23)c1,36,.,-5,0,37*,-2
Cc1c(COC(=O)NC(C)C)c(COC(=O)NC(C)C)c2n1CS(=O)(=O)C2,2,.,.,.,-5,.
O=C(NCCc1c[nH]c2ccccc12)c1ccc(-n2cnnn2)cc1,0,.,13*,0,-1,-13
O=C(c1ccc(NS(=O)(=O)c2cccs2)cc1)N1CCOCC1,3,14,11*,0,1,-17
NCc1ccc(OCCCN2CCC(C(O)(C3=CCCC3)c3ccccc3)CC2)cc1 (stereo not drawn),-9,.,.,.,-12,.
CCn1nc(C(=O)OC(C(=O)c2c[nH]c3ccccc23)c2ccccc2)c2ccccc2c1=O (stereo not drawn),-4,-35,20*,0,-1,-7
O=C(C(=Cc1ccc(F)cc1)c1ccccc1)c1ccc(O)cc1,68*,.,0,0,3,.
C[N+]1=C2N[C@@H](c3ccccc3)CC(=O)N2/C(=C\c2ccccc2)[C@@H]1Cc1ccccc1,-7,.,.,.,-20,.
